From PubChem BioAssay
5HT1E antag: antagonists of human 5-HT1E serotonin receptor | P28566 | actives 0.99% (n = 65,000) | inhibition, % at 6 µM | CHO 5-HT1E Ga15 NFAT-bla reporter, FRET, antagonist;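 active = inhibition above a set limit, the mean inhibition across every tested compound plus 3 SD, cut at about 29% in these data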;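 note: signal is the 460 over 535 nm emission ratio of beta-lactamase substrate; 0% = agonist plus DMSO wells and 100% = wells without agonist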
HEK293 NFkB inh: inhibitors of the PMA/ionomycin-induced NF-kB reporter in HEK293 cells. HEK-293 NF-kB luciferase reporter, luminescence. inhibition, % at 3 µM. actives 0.21% (n = 62,000);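 active = inhibition above the mean of all tested compounds plus 3 SD, cut at about 40% in these data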;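 note: 0% = stimulated DMSO wells and 100% = 10 µM reference inhibitor 5653914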
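Timing: 1 h pretreatment, 16 h stimulation, 37 °C; system: HEK-293 cells with stable firefly luciferase reporter driven by four HIV NF-kB elements; doses: 3 µM once, 0.30% DMSO; measured by: luciferase luminescence; control set: DMSO and 10 µM reference inhibitor; repeats: single test; reagent: PMA plus ionomycin mix as NF-kB-activating stimulus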
5HT1a ag: 5-HT1a (human) receptor agonism; P08908; CHO 5-HT1a Ga15 NFAT-bla reporter, FRET ratio; 0% basal, 100% maximal reference agonist; activation, % at 10 µM; actives 0.56% (n = 65,000); AID 567;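 active = activation above the screen-wide mean activation plus 3 SD, cut at about 19% in these data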;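 note: 0% = DMSO wells and 100% = 5-CT at EC100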
Target sequence (P08908 whole entry, looked up): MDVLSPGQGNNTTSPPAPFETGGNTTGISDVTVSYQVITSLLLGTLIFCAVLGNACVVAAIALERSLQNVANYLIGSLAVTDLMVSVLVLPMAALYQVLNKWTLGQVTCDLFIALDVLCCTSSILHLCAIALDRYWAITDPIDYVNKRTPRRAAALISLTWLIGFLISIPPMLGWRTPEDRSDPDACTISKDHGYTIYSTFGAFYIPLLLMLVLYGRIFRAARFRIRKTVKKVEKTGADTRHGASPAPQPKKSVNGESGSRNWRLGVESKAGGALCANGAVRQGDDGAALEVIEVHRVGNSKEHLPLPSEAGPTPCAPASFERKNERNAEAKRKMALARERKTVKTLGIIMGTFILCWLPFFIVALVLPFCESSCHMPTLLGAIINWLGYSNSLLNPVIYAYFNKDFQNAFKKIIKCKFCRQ
5HT1a antag: antagonists of human 5-HT1a serotonin receptor; P08908; CHO 5-HT1a Ga15 NFAT-bla reporter, antagonist mode; inhibition, % at 10 µM; actives 0.68% (n = 62,000); AID 612;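 active = inhibition above the mean of all tested compounds plus 3 SD, cut at about 43% in these data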;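 note: receptor stimulated by 5-CT agonist at 100 nM near EC80; beta-lactamase reporter measured by ratiometric fluorescence of a cleavable substrate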
5HT1E ag: activates the human 5-HT1E serotonin receptor; activation, % at 6 µM; CHO 5-HT1E Ga15 NFAT-bla reporter, FRET; 0% DMSO wells, 100% control agonist wells; actives 0.69% (n = 65,000); AID 574; P28566;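 active = activation above a set limit, the screen-wide mean activation plus 3 SD, cut at about 8.5% in these data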;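 note: 100% = positive control agonist at 1 µM giving full maximal response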
Jurkat tox 60K: cytotoxic compounds reducing Jurkat cell viability. Jurkat E6.1 viability, ATP luminescence, 48 h. inhibition, % at 4 µM. actives 1.2% (n = 56,000);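 active = inhibition above the mean inhibition of all tested compounds plus 3 SD, cut at about 28% in these data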
* = called active by the depositor; . = not tested or not shown. Hits are enriched below; roughly 3.3% of the tested compounds scored in any of these assays.

SMILES	5HT1E antag	HEK293 NFkB inh	5HT1a ag	5HT1a antag	5HT1E ag	Jurkat tox 60K
CCOC(=O)N1CCN(C(=O)C(NC(=O)c2ccc(CC)cc2)C(C)C)CC1 (centres undefined)	-4	-3	0	-4	0	-3
CC(C)Oc1ccccc1C1CC(=O)Nc2cc3c(cc21)OCO3 (centres undefined)	61*	26	-2	54*	1	97*
CCn1c(NC(=O)c2cccc(Cn3cc(Cl)cn3)c2)nc2ccccc21	-5	4	-1	16	2	75*
CN1CCN(/C(=N\O)c2nonc2N)CC1	-6	7	-4	2	55*	-5
CN=c1scc(C)n1/N=C/c1ccc2c(c1)OCO2	-10	-58	-2	2	1	4
Cc1cc(C)nc(N2CCC(C(=O)N3CCN(c4cc(Cl)ccc4C)CC3)CC2)n1	-8	22	1	17	0	-1
CC(=O)Nc1ccc(CN2CCN(c3cccc(C(F)(F)F)c3)CC2)cc1	3	5	9	10	23*	-2
Cc1cc(C)cc(NC(=O)CSc2nnc(-c3ccccc3Br)o2)c1	-13	-7	0	0	-1	5
COc1ccccc1Cn1c(=O)c2ccccc2n2c(SCC(=O)N3CCCCC3)nnc12	7	18	-1	-9	0	5
C=CCn1c(=O)c(C#N)cc2c(=O)n3ccccc3nc21	-28	8	43*	-44	16*	-1
Cc1cc(N2CCN(c3nc4ccccc4s3)CC2)n2ncnc2n1	1	25	3	-7	2	83*
Cc1cc(N2CCC(C(=O)NCC3CC3)CC2)nc(-c2ccccc2)n1	-5	2	-4	5	0	2
Cc1ccc(NC(=O)CSc2n[nH]c(-c3ccncc3)n2)cc1	-3	17	2	-17	0	3
Fc1ccccc1CSc1nnnn1-c1ccc2c(c1)OCO2	35*	-14	-2	22	-1	10
CCOc1ccc(C2C=C(c3ccc(C)cc3)Nc3nnnn32)cc1 (centres undefined)	-2	5	-1	-8	0	-6
COc1cc2c(cc1OC)C(COc1ccc3c(C)cc(=O)oc3c1)N(C(=O)c1ccco1)CC2 (centres undefined)	30*	12	2	6	0	.
CCOC(=O)C1CCCN(C(=O)Cn2nc(Cc3cccnc3)c3ccccc3c2=O)C1 (centres undefined)	-1	15	38*	0	1	5
O=C(c1cnn(-c2nc3ccccc3s2)c1)c1ccccc1O	12	7	21*	-7	0	-3
Cc1ccc(-c2nc3nc4ccccc4nc3n2Cc2ccco2)cc1	28	-45	-3	50*	0	3
CCn1ncc(C2=NOC(C(=O)Nc3c(C)nn(Cc4ccc(F)cc4)c3C)C2)c1C (centres undefined)	3	3	-1	-8	1	6
COC(=O)c1sc(N)c(C(=O)OC)c1COC(=O)c1c(C)noc1C	20	21	1	23	0	94*
COc1ccc(NC(=O)C2CCCN(c3c4c(nc5ncnn35)CCC4)C2)cc1OC (centres undefined)	6	17	1	-15	0	7
CC(=O)Nc1ccc(S(=O)(=O)N2CCSC2c2ccccc2Cl)cc1 (centres undefined)	35*	12	-1	12	-1	12
CCN1C(=O)c2cccc3c(NC(=O)c4ccc(S(=O)(=O)N5CCOCC5)cc4)ccc1c23	22	12	-3	-7	0	7
CC1(C)CC(=O)C(C=Nc2ccc3cn[nH]c3c2)=C(O)C1	40*	6	-3	36	0	-7
SMILES	5HT1E antag	HEK293 NFkB inh	5HT1a ag	5HT1a antag	5HT1E ag	Jurkat tox 60K
COC(=O)C1=C(N)n2c(s/c(=C\c3cccnc3)c2=O)=C(C(=O)OC)C1c1cccnc1 (centres undefined)	7	7	-3	5	1	3
CC(C)CC(c1nnnn1Cc1ccco1)N1CCN(c2cccc(Cl)c2)CC1 (centres undefined)	13	9	5	46*	-2	4
COc1ccccc1N1C(=O)CCC1(C#N)c1ccccc1 (centres undefined)	-5	-2	-4	-2	0	3
COc1ccccc1CC(=O)N1CCN(c2cccc(C(F)(F)F)c2)CC1	4	12	2	2	0	15
COc1ccc(NC(=O)CN(c2cc(C)cc(C)c2)S(=O)(=O)c2c(C)n[nH]c2C)cc1	13	-1	-1	4	0	-1
CCc1nnc(NC(=O)CSc2nnc(COc3cccc(C)c3)o2)s1	2	3	3	-3	0	1
Cc1c(NC(=O)CCCCCN2C(=O)C3C4C=CC(C4)C3C2=O)c(=O)n(-c2ccccc2)n1C (centres undefined)	9	21	0	4	1	0
CCCCCN=Cc1c(C)[nH]n(-c2nc3ccccc3s2)c1=O	13	-23	0	-12	1	56*
Cc1nc(Nc2ncc3c(n2)CCCC3=O)nc2ccccc12	-3	.	1	.	0	.
Cc1nn2c(-c3cccc(NC(=O)CSc4nc5ccccc5o4)c3)nnc2c2ccccc12	14	17	1	-2	2	-3
COCCCNc1nc2c(c(=O)n(C)c(=O)n2C)n1Cc1cccc(OC)c1	-4	.	4	.	0	.
CC(=O)c1c(C)[nH]c(C(=O)OCc2nnc(-c3ccccc3)o2)c1C	35*	8	-1	0	1	9
CCn1ncc(C2=NOC(C(=O)NCc3ccc(OC)cc3)C2)c1C (centres undefined)	-9	12	0	3	-1	39*
CC(C)NC(=O)c1cnc(N2CCN(c3ccccn3)CC2)c2ccccc12	1	16	-1	13	-2	0
O=C(Nc1ccn(-c2ccccc2)n1)c1ccc(S(=O)(=O)N2CCCCCC2)cc1	-6	15	0	-17	0	34*
COc1ccccc1N1CCN(C(=O)CSc2nnc3n2C(C)(C)Cc2ccccc2-3)CC1	-6	18	-2	-6	0	60*
Cc1ccc(C(=O)CSc2nnc(COc3cccc4cccnc34)o2)cc1	10	18	-2	-3	0	2
Cc1cc(NC(=O)c2cc(-c3cccnc3)nc3c(C)c(C)ccc23)no1	3	0	1	8	0	5
O=c1c2[nH]c3ccc(F)cc3c2ncn1CCCN1CCOCC1	-1	4	0	-3	0	-4
N#CC1=C(N)Oc2cc(N)ccc2C1C1CC=CCC1 (centres undefined)	12	19	16	-22	8	56*
O=S(=O)(Nc1nccs1)c1ccc(NS(=O)(=O)c2cccs2)cc1	9	16	2	-4	-1	4
Clc1ccccc1C1=Nn2c(nnc2-c2ccncc2)SC1	20	17	-3	34	0	-4
N#Cc1nc(-c2ccccc2Cl)oc1N1CCOCC1	11	11	0	10	-1	10
Cn1c(-c2ccccc2)cnc1SCc1nc2ccccc2c(=O)[nH]1	-15	-38	0	-24	59*	5
